# Measurements published in ChEMBL document CHEMBL1136798, “Synthesis and pharmacological characterization of a series of geometrically constrained 5-HT(2A/2C) receptor ligands” (J Med Chem, 2003).
# pEC50, pKi: −log10 of the molar value. Active and inactive are the calls of the source.
# What was measured:
# [1] = target: T1, 5-hydroxytryptamine receptor 2C (Rattus norvegicus, UniProt P08909); test: In vitro binding to 5-hydroxytryptamine 2C receptor using [125 I]-DOI
# T1 sequence (P08909 whole entry): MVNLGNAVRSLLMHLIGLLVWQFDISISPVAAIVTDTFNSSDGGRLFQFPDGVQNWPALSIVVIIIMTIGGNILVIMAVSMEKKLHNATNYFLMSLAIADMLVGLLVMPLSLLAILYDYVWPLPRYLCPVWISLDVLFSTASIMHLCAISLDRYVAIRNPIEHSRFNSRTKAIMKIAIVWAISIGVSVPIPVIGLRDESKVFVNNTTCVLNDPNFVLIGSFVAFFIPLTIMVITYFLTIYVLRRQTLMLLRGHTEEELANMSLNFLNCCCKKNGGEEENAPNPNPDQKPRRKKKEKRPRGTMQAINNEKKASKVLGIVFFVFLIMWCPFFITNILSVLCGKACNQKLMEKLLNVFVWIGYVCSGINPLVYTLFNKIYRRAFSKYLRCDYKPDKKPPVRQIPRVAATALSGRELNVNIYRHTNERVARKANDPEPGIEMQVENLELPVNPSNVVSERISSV
# In short: (§1)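 Stably transfected cells expressing the rat 5-HT2A or rat 5-HT2C receptor were harvested as frozen pellets. Nonspecific binding was set with 10 µM cinanserin (5-HT2A) or 10 µM mianserin (5-HT2C). Bound label was collected on PEI-soaked GF/B filters and counted by scintillation.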
# [2] = target: T2, 5-hydroxytryptamine receptor 1A (Homo sapiens, UniProt P08908); test: Tested in vitro for its ability to bind to 5-hydroxytryptamine 1A receptor using [3H]8-OH-DPAT as radioligand
# T2 sequence (P08908 whole entry): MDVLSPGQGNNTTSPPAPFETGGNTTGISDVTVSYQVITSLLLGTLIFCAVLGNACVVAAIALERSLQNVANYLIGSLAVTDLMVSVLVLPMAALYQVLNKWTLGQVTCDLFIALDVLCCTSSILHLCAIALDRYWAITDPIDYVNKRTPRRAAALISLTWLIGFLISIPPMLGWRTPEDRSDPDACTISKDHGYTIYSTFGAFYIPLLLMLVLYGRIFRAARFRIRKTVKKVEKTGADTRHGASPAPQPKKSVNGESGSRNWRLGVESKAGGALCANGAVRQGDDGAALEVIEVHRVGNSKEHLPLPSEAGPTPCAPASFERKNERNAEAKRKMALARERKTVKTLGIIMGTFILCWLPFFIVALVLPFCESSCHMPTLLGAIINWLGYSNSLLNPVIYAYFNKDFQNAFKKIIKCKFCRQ
# In short: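 Human 5-HT1A receptor stably expressed in cells, used as harvested pellets. Competition used 2.0 nM [3H]-8-OH-DPAT in Tris/EDTA/MgCl2 buffer at pH 7.4, for 60 min at 25 °C. Nonspecific binding was defined with 10 µM 5-HT. Bound label was collected by filtration and counted by scintillation.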
# [3] = target: T3, 5-hydroxytryptamine receptor 2A (Rattus norvegicus, UniProt P14842); test: In vitro binding to 5-hydroxytryptamine 2A receptor using [125 I]-DOI; in short: as §1
# Rattus norvegicus [4] = species on record: Rattus norvegicus; test: Maximum 5-HT stimulation was determined […]; type: functional
# In short: (§2)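 Rat 5-HT2A-expressing cells at 70% confluency were labelled for 18-20 h with 1.0 µCi/mL [3H]-myo-inositol. They were pretreated for 15 min with 10 µM pargyline/10 mM LiCl, then exposed to drug for 30 min at 37 °C. Formic acid stopped the reaction. [3H]inositol phosphates were separated on Dowex-1 columns. Efficacy is expressed relative to serotonin.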
# [5] = target: T3, 5-hydroxytryptamine receptor 2A; test: (§3) Tested for its ability to activate phospholipase C by quantification of IP3 at cloned rat 5-hydroxytryptamine 2A receptor
# In short: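 They were pretreated for 15 min with 10 µM pargyline/10 mM LiCl, then exposed to drug for 30 min at 37 °C. Formic acid stopped the reaction. [3H]inositol phosphates were separated on Dowex-1 columns. Efficacy is expressed relative to serotonin.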
# Rattus norvegicus [6] = species on record: Rattus norvegicus; test: Maximum 5-HT stimulation was determined at 10 uM […]; type: functional
# Rattus norvegicus [7] = test: Compound was tested for effective dose in LSD trained rats; Partial substitution at 1-6 uM/Kg (0.36-[…]); type: functional, organism-based
# Rattus norvegicus [8] = test: Compound was tested for effective dose in DOI trained rats; Partial substitution at 1-6 uM/Kg (0.36-[…]); type: functional, organism-based
# [9] = target: T3, 5-hydroxytryptamine receptor 2A; test: Tested for its ability to activate phospholipase c by quantification of IP3 at cloned rat 5-hydroxytryptamine 2A receptor; in short: as §2
# [10] = target: T3, 5-hydroxytryptamine receptor 2A; test: as §3; in short: as §2; remark: listed apart in the source
# [11] = target: T3, 5-hydroxytryptamine receptor 2A; test: Tested in vitro for its ability to bind to 5-hydroxytryptamine 2A receptor using [125 I]-DOI as radioligand
# In short: as §1, with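 “pellets. Competition used 0.20 nM [125I]-DOI in 50 mM Tris, 0.1 mM EDTA, 10 mM MgCl2, pH 7.4, for 60 min at 25 °C.” for “pellets.”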
# Rattus norvegicus [12] = species on record: Rattus norvegicus; test: Compound was tested for effective dose in LSD trained rats; type: functional
# Rattus norvegicus [13] = species on record: Rattus norvegicus; test: Compound was tested for effective dose in DOI trained rats; type: functional
# T3 sequence (P14842 whole entry): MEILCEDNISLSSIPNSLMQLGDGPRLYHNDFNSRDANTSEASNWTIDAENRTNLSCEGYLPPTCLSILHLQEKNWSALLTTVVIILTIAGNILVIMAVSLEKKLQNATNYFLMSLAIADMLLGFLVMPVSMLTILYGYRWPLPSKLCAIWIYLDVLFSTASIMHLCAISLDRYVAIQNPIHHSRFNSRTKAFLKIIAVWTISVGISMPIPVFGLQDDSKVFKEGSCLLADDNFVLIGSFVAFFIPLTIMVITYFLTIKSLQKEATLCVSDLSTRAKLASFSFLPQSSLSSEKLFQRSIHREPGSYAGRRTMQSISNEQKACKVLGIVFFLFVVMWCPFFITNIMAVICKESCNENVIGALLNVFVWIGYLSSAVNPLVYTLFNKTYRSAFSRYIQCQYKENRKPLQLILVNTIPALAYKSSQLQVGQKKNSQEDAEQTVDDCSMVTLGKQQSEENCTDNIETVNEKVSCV
Compound,pKi [1],pKi [2],pKi [3],Max (Rattus norvegicus [4]) [%],pEC50 [5],other results
COc1cc(Br)c2c3c1[C@H](CN)CC[C@@H]3CO2,8.55,6.28,8.06,49,5.96,
COc1cc(Br)c2c3c1C[C@H](N)C[C@@H]3CO2 (relative stereo),8.40,6.02,7.80,63,5.68,
CCN(CC)C(=O)[C@@H]1C=C2c3cccc4[nH]cc(c34)C[C@H]2N(C)C1 [LYSERGIDE],,,,22,,
COc1ccc2c3c1[C@H](CN)CC[C@@H]3CO2,7.23,5.52,6.15,,,
COc1ccc2occ3c2c1[C@H](CN)CC3,7.96,6.07,6.70,,< 5.00,Max (Rattus norvegicus [6]): 10%
COc1cc(Br)c2occ3c2c1[C@H](CN)CC3,8.96,6.98,8.59,33,6.92,PS (Rattus norvegicus [7]): Partially active; PS (Rattus norvegicus [8]): Partially active
COc1ccc2c3c1[C@H](CN)CC[C@H]3CO2,7.47,6.00,6.51,,,
COc1cc(CCN)cc(OC)c1OC [MESCALINE],,,,92,,pEC50 [9]: 5.59
CN(C)CCc1c[nH]c2cccc(O)c12 [PSILOCIN],,,7.60,46,5.64,
COc1cc(Br)c2c3c1[C@H](CN)CC[C@H]3CO2,8.31,6.26,,37,,pEC50 [10]: 6.47; pKi [11]: 8.03
COc1cc(CC(C)N)c(OC)cc1Br (configuration not stated) [BROLAMFETAMINE],,,,79,,ED50 (Rattus norvegicus [12]): 1.06 µmol/kg; ED50 (Rattus norvegicus [13]): 0.091 µmol/kg
